# Only some compounds are listed: those with a hit (about 5.5% of all), similar ones and a draw of the others.
# KCC2 mod – KCC2 cotransporter modulators, thallium flux, primary screen, cell-based, HEK293 KCC2, FluoZin-2 fluorescence, MLSMR; Solute carrier family 12 member 5 (Homo sapiens), Q9H2X9; KCC2 cells, thallium flux FluoZin-2 fluorescence; B-score of Tl+ flux slope (higher = more flux/activation; lower = inhibition) at 10 µM; 2.2% of 190,000 active; AID 1456, 2008;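 active = thallium flux slope and its plate-corrected score both differing from the plate sample mean at a set confidence after two filtering rounds, in either direction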;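 also: slope of fluorescence scaled to starting intensity during 10 to 20 s after thallium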
# Target sequence (Q9H2X9 whole entry, looked up): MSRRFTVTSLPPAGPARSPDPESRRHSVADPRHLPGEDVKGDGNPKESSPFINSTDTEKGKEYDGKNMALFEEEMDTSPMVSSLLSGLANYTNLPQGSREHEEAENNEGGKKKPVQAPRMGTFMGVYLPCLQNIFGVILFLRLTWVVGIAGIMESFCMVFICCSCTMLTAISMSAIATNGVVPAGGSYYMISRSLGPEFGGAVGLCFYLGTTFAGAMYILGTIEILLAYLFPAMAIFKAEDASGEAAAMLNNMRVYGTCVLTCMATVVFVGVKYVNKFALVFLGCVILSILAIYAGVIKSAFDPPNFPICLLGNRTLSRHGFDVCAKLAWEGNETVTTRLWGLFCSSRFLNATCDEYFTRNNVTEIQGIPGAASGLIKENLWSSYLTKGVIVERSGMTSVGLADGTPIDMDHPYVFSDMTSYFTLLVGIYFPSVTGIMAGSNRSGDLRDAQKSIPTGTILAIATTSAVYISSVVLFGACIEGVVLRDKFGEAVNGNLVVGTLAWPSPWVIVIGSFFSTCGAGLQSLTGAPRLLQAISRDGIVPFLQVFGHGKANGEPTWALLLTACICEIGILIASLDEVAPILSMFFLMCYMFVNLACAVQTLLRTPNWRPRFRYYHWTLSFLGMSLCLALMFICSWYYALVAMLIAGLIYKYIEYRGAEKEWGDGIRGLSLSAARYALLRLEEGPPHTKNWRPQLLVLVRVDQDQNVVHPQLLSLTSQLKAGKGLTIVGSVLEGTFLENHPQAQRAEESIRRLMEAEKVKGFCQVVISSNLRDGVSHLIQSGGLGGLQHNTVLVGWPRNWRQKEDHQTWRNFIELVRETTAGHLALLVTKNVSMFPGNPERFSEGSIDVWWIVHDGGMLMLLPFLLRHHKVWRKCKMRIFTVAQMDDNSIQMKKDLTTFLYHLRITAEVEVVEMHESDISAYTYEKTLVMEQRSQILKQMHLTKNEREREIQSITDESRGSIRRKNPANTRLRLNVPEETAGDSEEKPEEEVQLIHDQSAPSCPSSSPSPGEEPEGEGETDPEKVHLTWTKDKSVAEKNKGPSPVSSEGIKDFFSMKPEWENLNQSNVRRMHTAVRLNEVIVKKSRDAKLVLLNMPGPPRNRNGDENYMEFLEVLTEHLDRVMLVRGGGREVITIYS
# STAT1 blocker – STAT1 signaling inhibitors, primary screen, cell-based, HTS, luciferase reporter | NIH 3T3 STAT1-luciferase reporter, IFN-gamma, luminescence | inhibition, % at 5.5 µM | 0.35% of 200,000 active | AID 920, 2007;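 active = inhibition above a set limit, the mean inhibition across all tested compounds plus 3 SD, cut at about 34% in these data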;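 also: 0% = IFN-gamma with DMSO and 100% = IFN-gamma with 300 µM nifuroxazide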
# STAT3 act-1 – IL-6 driven STAT3 reporter potentiators, primary screen, U3A cells, luciferase, luminescence, MLSCN library | IL-6 STAT3-luciferase reporter; 100% = signal with IL-6 EC80 alone | activation (% of control), % at 5.6 µM | 0.91% of 190,000 active | AID 871, 2007;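 active = activation above the screen-wide mean of compound activation plus 3 SD, cut at about 130% in these data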;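 also: 0% = background luminescence of wells with medium and substrate only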
#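 Test system: human U3A cells carrying STAT3-luciferase construct; control set: IL-6-only wells as 100% reference; timing: compound pre-incubation 1 h before IL-6, then 6 h stimulation at 37 °C; also added: IL-6 stimulus at 33 ng/mL final; evaluation: % activation versus median of IL-6-stimulated wells; detection: reporter luminescence signal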
# STAT1 act-1 – STAT1 signaling activators, primary screen, cell-based, HTS, luciferase reporter; activation (% of control), % at 5.5 µM; 2.6% of 200,000 active; NIH 3T3 STAT1-luciferase reporter, IFN-gamma, luminescence; 100% = IFN-gamma alone, no compound; AID 932, 2007;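 active = activation above the screen-wide mean activation plus 3 SD, cut at about 130% in these data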;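 also: raw ratio to IFN-gamma control signal so 100% means no change and 0% no light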
# HSV augment – enhancers of HSV replication in host cells, fold increase, host cell viability; HSV replication augmentation in cells; maximum fold increase; 0.005% of 220,000 active; in the data active = maximum fold increase above about 1.5; tested in PC3 cells
# STAT3 inh – IL-6 driven STAT3 reporter inhibitors, primary screen, U3A cells, luciferase, luminescence, MLSCN library; inhibition, % at 5.5 µM; AID 862, 2007; 0.89% of 190,000 active; IL-6 STAT3-luciferase reporter; host cell line lacks STAT1;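 active = inhibition above the mean inhibition across all screened compounds plus 3 SD, cut at about 44% in these data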;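 also: 0% = DMSO only wells and 100% = 100 µM nifuroxazide control wells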
# STAT3 act-2 – STAT3 reporter potentiators, retest of hits, confirmation, U3A cells, luciferase, luminescence; shares compounds with STAT3 act-1; IL-6 potentiation; U3A cells lack STAT1; 100 means same as IL-6 alone; potentiation (% of control), % at 5.7 µM; 64% of 1,200 active;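 active = percent activation of the STAT3 luciferase reporter above a set limit taken from the earlier primary screen, cut at about 130% in these data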;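 also: 0% = background signal of medium plus substrate and 100% = median of IL-6 with DMSO wells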
# NFkB act STAT3ct – NF-kB reporter activators in human cells, counter-screen for STAT3 activator project | shares compounds with STAT3 act-1 | AID 1309, 2008 | 11% of 1,200 active | NF-kappaB reporter activation | activation (% of control), % at 5.7 µM; in the data active = activation above about 120%;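 also: reporter induced by TNF-alpha stimulation; 100% = median of stimulated DMSO wells and 0% = no signal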
# STAT1 act-2 – STAT1 reporter activators, IFN-gamma induced, counter-screen for STAT3 activator project, cell-based, NIH 3T3, luciferase luminescence; NIH 3T3 STAT1-luciferase reporter; shares compounds with STAT3 act-1; 13% of 1,200 active; AID 1318, 2008; activation (% of control), % at 5.7 µM;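 active = activation above the solvent-only control well mean plus 3 SD, set per screening run, cut at about 120% in these data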;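 also: 100% = IFN-gamma with DMSO median signal so 100% means no change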
# * hit, by the source's call; i = inactive; / = no result given.
SMILES,KCC2 mod,STAT1 blocker,STAT3 act-1,STAT1 act-1,HSV augment,STAT3 inh,STAT3 act-2,NFkB act STAT3ct,STAT1 act-2
O=C(Nc1ccc(F)cc1F)c1cccn1-c1ncc(C(F)(F)F)cc1Cl,/,6,99,95,i,7,/,/,/
Brc1ccc(-c2cn3c(n2)CCc2ccc4cccnc4c2-3)cc1,-0.15,5,157*,96,i,-67,149*,101,89
CC(=O)N1N=C(c2ccccc2)CC1c1ccccc1[N+](=O)[O-] (stereo unspecified),-0.82,17,117,85,i,-24,/,/,/
CC1Cc2ccccc2N1C(=O)CN1CCC(n2nnc3cc(C(F)(F)F)ccc32)CC1 (stereo unspecified),-1.9,17,97,85,i,3,/,/,/
COC(=O)C1=C(C)NC2=C(C(=O)CCC2)C1c1coc2ccccc2c1=O (stereo unspecified),0.027,14,139*,86,i,-39,147*,107,110
COC(=O)c1cc(Br)c(=O)n(-c2cccc(F)c2)c1,-0.36,0,102,100,i,2,/,/,/
CCCc1cc(=O)n2[nH]c(C)nc2n1,/,-8,153*,107,i,-54,108,102,93
NC(N)=N/N=C/c1ccc2cccc(OCc3ccccc3)c2n1,-0.028,/,/,/,i,/,/,/,/
CCOC(=O)C1=C(C)NC2=C(C(=O)CCC2)C1c1coc2ccccc2c1=O (stereo unspecified),/,0,145*,100,i,-44,150*,101,102
O=C(O)c1ccccc1-n1c(-c2ccccc2)cc2c1CCCC2=O,0.78,9,101,90,i,5,/,/,/
COc1ccc(/C=c2\sc3nc(-c4ccccc4OC)nn3c2=O)c(OC)c1,/,0,156*,100,i,-63,129,98,96
CC(=O)NC(Cc1ccc(C)cc1)C(=O)NC1CCN(c2ncccc2[N+](=O)[O-])CC1 (stereo unspecified),0.14,-1,103,101,i,-6,/,/,/
CCc1nnc(NS(=O)(=O)c2ccc(N/C=C(\C=O)c3nc4cc(Cl)ccc4o3)cc2)s1,2.1,-3,149*,102,i,-52,135*,103,99
Brc1ccc2ncnc(Nc3cccc4ccccc34)c2c1,/,28,147*,75,i,-42,163*,97,88
O=C1CSC(c2cccs2)N1c1ccccc1 (stereo unspecified),0.5,-2,106,102,i,-1,/,/,/
CN(C)S(=O)(=O)c1ccc2nc(NC(=O)c3cccnc3)sc2c1,-0.0064,-27,106,121,i,-5,/,/,/
Cc1ccc(C(=O)/C=C/c2ccc(-c3ccccc3[N+](=O)[O-])o2)cc1,-0.2,-1,113,101,i,-9,/,/,/
COc1ccc(/C=C/C(=O)c2cc(F)ccc2OC(=O)c2ccccc2C)cc1OC,-0.031,1,143*,100,i,-48,103,156*,102
Oc1c(-c2cc(-c3ccco3)[nH]n2)ccc2ccccc12,-1.7,-18,164*,117,i,-76,166*,154*,116
O=C(NCc1ccco1)c1cccn2c(=O)c3cc4ccccc4cc3nc12,0.0054,-1,196*,101,/,-109,162*,113,105
CC1=C(C(=O)Nc2ccccc2)C(c2coc3ccccc3c2=O)C2=C(CCCC2=O)N1 (stereo unspecified),0.79,-6,122,106,i,-22,/,/,/
O=c1[nH]c2cc3c(cc2cc1CN(Cc1ccco1)C(=S)NCCCN1CCOCC1)OCCO3,0.029,2,105,97,i,-4,/,/,/
COc1ccccc1NC(=O)CSc1nnc(CNC(=O)c2ccco2)o1,/,4,100,96,i,0,/,/,/
CCCCONc1ncnc2nonc12,-0.0099,-3,96,102,i,7,/,/,/
CC(=O)Nc1ccccc1-c1nn[nH]n1,0.47,9,151*,92,i,-56,142*,111,100
SMILES,KCC2 mod,STAT1 blocker,STAT3 act-1,STAT1 act-1,HSV augment,STAT3 inh,STAT3 act-2,NFkB act STAT3ct,STAT1 act-2
O=C(COC(=O)/C=C/c1ccccc1[N+](=O)[O-])NCC(F)(F)F,-0.13,21,150*,80,i,-63,163*,104,101
CC(C)(CO)N=Cc1c(O)[nH]c2ccccc12,0.022,5,142*,96,i,-42,137*,106,99
Cc1ccc(C(=O)c2cc([N+](=O)[O-])ccc2N2CCCCC2)c(C)c1,0.84,0,137*,100,i,-39,116,152*,108
Cc1ccc(C)c(-c2[nH]ncc2CN2CCCC(CO)(Cc3ccccc3C)C2)c1 (stereo unspecified),/,-8,110,106,i,-7,/,/,/
O=c1[nH]nc(Cc2ccc3ccccc3n2)c2ccccc12,-1.2,-11,147*,110,i,-58,125,105,115
Cc1onc(-c2c(Cl)cccc2Cl)c1C(=O)Nc1nc(C(C)(C)C)cs1,-0.67,/,/,/,i,/,/,/,/
COc1cc(C)c(Br)cc1S(=O)(=O)N1CCCC1,/,-1,97,101,i,8,/,/,/
CCCn1c(=O)c(C(=O)Nc2ccccc2)c(O)c2ccccc21,1.4,-6,137*,104,i,-41,122,103,100
NNC(=O)c1cc2cc(OC(F)(F)F)ccc2[nH]1,-0.08,/,/,/,i,/,/,/,/
O=C1c2ccccc2C(=O)N1CCCCSc1nc2ccccc2c(=O)n1CCCN1CCOCC1,-0.21,7,108,94,i,-6,/,/,/
CC(OC(=O)c1cccnc1SCc1cc(=O)n2ccccc2n1)c1ccccn1 (stereo unspecified),-0.76,-7,153*,107,i,-69,134*,100,99
CCCCCCNC(=O)CCCCCNS(=O)(=O)c1ccc(OC)cc1,-0.25,3,98,97,i,6,/,/,/
CCOC(=O)N1CCN(C(=O)CCCn2c(=S)[nH]c3ccccc3c2=O)CC1,-0.74,7,95,94,i,9,/,/,/
CC(C)CCNC(=O)Cc1ccccc1[N+](=O)[O-],0.45,10,150*,91,i,-47,128,102,96

# Bioassay records as filed in PubChem.
